# From ChEMBL document CHEMBL1124388, “Cardiotonic agents. 1-Methyl-7-(4-pyridyl)-5,6,7,8-tetrahydro-3 (2H)-isoquinolinones and related compounds. Synthesis and activity” (J Med Chem, 1989)
# Activity calls are given as the source filed them. The rule behind the calls is not given here.
# Tests used:
# [1] = species on record: Canis familiaris; experiment: Positive inotropic effects in the propranolol induced heart failure model in the dog.; type: functional, Canis lupus familiaris
# In short: (§1)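 Pentobarbital-anesthetized (30 mg/kg iv) mongrel dogs, 8–12 kg, either sex. Heart failure induced by propranolol, 4 mg/kg iv bolus then 0.1 mg/kg/min infusion. About 20 min later, compound given cumulatively into the femoral vein, one dose-response curve per animal. LV dp/dt max read by electronic differentiator. ED100 is the dose restoring pre-propranolol LV dp/dt max, taken from log dose-response. Highest dose tested 10 mg/kg. Three experiments unless stated.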
# [2] = test system: Canis familiaris; experiment: Positive inotropic effects in the propranolol induced heart failure model in the dog; Inactive at 10 mg/kg.; type: functional, organism-based; set-up: dose 10 mg/kg; conditions: Canis lupus familiaris; in short: as §1
# [3] = species on record: Canis lupus familiaris; experiment: Relative inhibition of canine PDE1 and PDE 3
# [4] = biological target: Phosphodiesterase 3 (Canis familiaris); experiment: Inhibition of canine Phosphodiesterase III (PDE 3)
# [5] = biological target: Phosphodiesterase 1 (Canis familiaris); experiment: Inhibition of canine Phosphodiesterase 1(PDE 1)
SMILES,ED100 [1] [mg/kg],ED100 [2],further results
Cc1nc(O)c(C#N)c2c1CC(c1ccccn1)CC2 (centres undefined),0.3,–,–
Cc1c(C#N)c(O)nc2c1CCCC2,–,inactive,–
Cc1nc(O)c([N+](=O)[O-])c2c1CC(c1ccncc1)CC2 (centres undefined),0.1,–,–
Cc1nc(O)c(C#N)c2c1CC(c1cccnc1)CC2 (centres undefined),0.1,–,–
COC1CCc2nc(O)c(C#N)c(C)c2C1 (centres undefined),–,inactive,–
CCCc1c(O)nc(C)c2c1CCC(c1ccncc1)C2 (centres undefined),0.3,–,–
COC1CCc2c(C#N)c(O)nc(C)c2C1 (centres undefined),1,–,–
Cc1nc(O)c(C(=O)c2ccccc2)c2c1CC(c1ccncc1)CC2 (centres undefined),–,inactive,–
COc1ccc(C2CCc3c(C#N)c(O)nc(C)c3C2)cc1 (centres undefined),0.3,–,–
CC(=O)c1c(O)nc2c(c1C)CC(c1ccncc1)CC2 (centres undefined),–,inactive,–
Cc1nc(O)c(C#N)c2c1CC(c1ccncc1)CC2 (centres undefined),0.1,–,–
Cc1nc(O)c(C=O)c2c1CC(c1ccncc1)CC2 (centres undefined),–,inactive,–
CCC(=O)c1c(O)nc(C)c2c1CCC(c1ccncc1)C2 (centres undefined),4,–,–
Cc1nc(O)c(C#N)c2c1CCCC2,3,–,–
N#Cc1c(O)ncc2c1CCCC2,–,inactive,–
Cc1nc(O)c(C#N)c2c1CCC(C)C2 (centres undefined),1,–,–
Cc1c(C#N)c(O)nc2c1CC(C)CC2 (centres undefined),–,inactive,–
Cc1nc(O)c(C)c2c1CC(c1ccncc1)CC2 (centres undefined),2,–,–
CCCCc1nc(O)c(C(C)=O)c2c1CC(c1ccncc1)CC2 (centres undefined),–,inactive,–
Cc1nc(O)c(C#N)c2c1CC(C(C)(C)C)CC2 (centres undefined),–,inactive,–
CCCC(=O)c1c(O)nc(C)c2c1CCC(c1ccncc1)C2 (centres undefined),–,inactive,–

SMILES,ED100 [1] [mg/kg],ED100 [2],further results
CCCc1nc(O)c(C#N)c2c1CCCC2,–,inactive,–
Cc1nc(O)c(C#N)c2c1CCCC2C (centres undefined),2,–,–
Cc1c2c(c(C#N)c(=O)n1C)CCC(C)C2 (centres undefined),–,inactive,–
CCc1nc(O)c(C(C)=O)c2c1CC(c1ccncc1)CC2 (centres undefined),0.3,–,–
Cc1nc(O)c(C#N)c2c1CC(C)CC2 (centres undefined),0.3,–,–
Cc1c(C#N)c(O)nc2c1CC(c1ccncc1)CC2 (centres undefined),–,inactive,–
CCCCOC1CCc2c(C#N)c(O)nc(C)c2C1 (centres undefined),–,inactive,–
COCc1ccc(C2CCc3c(C#N)c(O)nc(C)c3C2)cc1 (centres undefined),–,inactive,–
Cc1[nH]c(=O)c(C#N)cc1-c1ccncc1 [MILRINONE],0.1,–,–
CCC1CCc2c(C#N)c(O)nc(C)c2C1 (centres undefined),1,–,–
Cc1nc(O)c(C(N)=O)c2c1CC(c1ccncc1)CC2 (centres undefined),–,inactive,–
Cc1nc(O)c(C#N)c2c1CCC(c1ccncc1)C2 (centres undefined),–,inactive,–
Cc1nc(O)c(N)c2c1CC(c1ccncc1)CC2 (centres undefined),0.2,–,–
Cc1nc(O)c(C#N)c2c1CC(c1ccc(CN(C)C)cc1)CC2 (centres undefined),–,inactive,–
CCc1c(O)nc(C)c2c1CCC(c1ccncc1)C2 (centres undefined),0.02,–,–
Cc1nc(O)cc2c1CC(c1ccncc1)CC2 (centres undefined),0.3,–,–
Cc1nc(O)c(C#N)c2c1C(C)CCC2 (centres undefined),3,–,–
CC(=O)c1c(O)nc(C)c2c1CCC(c1ccncc1)C2 (centres undefined),0.1,–,Ratio [3]: 273; IC50 [4]: 1.5 µM; IC50 [5]: 409 µM
Cc1nc(O)c(C#N)c2c1CC(c1ccccc1)CC2 (centres undefined),0.1,–,–
Cc1nc(O)c(C#N)c2c1CC(c1ccc(N(C)C)cc1)CC2 (centres undefined),–,inactive,–
